Blank lines part the entries; values can stand above or below the compound they belong to.
Tests used:
Assay type in all cases: ADME
[1] = biological target: T1, UDP-glucuronosyltransferase 2A1 (Homo sapiens, UniProt P0DTE4); assay: Drug metabolism assessed as recombinant human C-terminal His-tagged UGT2A1-mediated 17-epiestriol-17-glucuronide formation at 200 uM after 15 to 60 mins by HPLC analysis in presence of UDPGA; settings: recombinant enzyme
T1 sequence (P0DTE4 whole entry): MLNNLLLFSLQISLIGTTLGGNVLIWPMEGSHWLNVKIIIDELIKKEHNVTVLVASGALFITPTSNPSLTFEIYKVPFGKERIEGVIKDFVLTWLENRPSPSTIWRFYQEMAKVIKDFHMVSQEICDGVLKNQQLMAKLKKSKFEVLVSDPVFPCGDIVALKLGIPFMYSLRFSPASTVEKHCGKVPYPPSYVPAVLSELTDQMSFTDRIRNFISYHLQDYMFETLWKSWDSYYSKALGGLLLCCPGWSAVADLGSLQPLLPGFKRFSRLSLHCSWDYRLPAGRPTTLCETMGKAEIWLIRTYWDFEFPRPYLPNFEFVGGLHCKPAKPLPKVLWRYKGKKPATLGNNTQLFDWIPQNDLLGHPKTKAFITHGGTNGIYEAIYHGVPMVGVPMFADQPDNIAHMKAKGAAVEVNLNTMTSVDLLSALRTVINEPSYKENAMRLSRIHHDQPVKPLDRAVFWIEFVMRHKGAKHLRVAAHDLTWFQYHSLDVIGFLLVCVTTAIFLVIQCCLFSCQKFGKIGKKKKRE
How it was run: (§1)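 Screening at a single substrate concentration of 200 μM, in triplicate. The reaction used 5 or 50 µg of UGT-enriched insect cell membranes in 50 mM phosphate pH 7.4 with 10 mM MgCl₂ and 5 mM UDPGA, 10% final DMSO. Incubation was 15–60 min at 37°C. Perchloric acid stopped the reaction and supernatants were analysed by HPLC. Controls lacked UDPGA. Rates were normalized to relative UGT expression level.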

Liver microsome = assay: Drug metabolism in human liver microsomes assessed as 17-epiestriol-17-glucuronide formation after 15 to 60 mins by Michaelis-Menten equation analysis in presence of UDPGA
How it was run: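 Pooled human liver microsomes (30 donors), 0.5 or 10 µg, with alamethicin at 5% of total protein. Incubated with 50 mM phosphate pH 7.4, 10 mM MgCl₂, 5 mM UDPGA and 10% DMSO for 15–60 min at 37°C. Each glucuronide regioisomer quantified by HPLC, in triplicate, with substrate consumption at or below 10%.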

[2] = biological target: T2, UDP-glucuronosyltransferase 1A3 (Homo sapiens, UniProt P35503); assay: Drug metabolism assessed as recombinant human C-terminal His-tagged UGT1A3-mediated 16-epiestriol-16-glucuronide formation after 15 to 60 mins by Michaelis-Menten equation analysis in presence of UDPGA; settings: recombinant enzyme
T2 sequence (P35503 whole entry): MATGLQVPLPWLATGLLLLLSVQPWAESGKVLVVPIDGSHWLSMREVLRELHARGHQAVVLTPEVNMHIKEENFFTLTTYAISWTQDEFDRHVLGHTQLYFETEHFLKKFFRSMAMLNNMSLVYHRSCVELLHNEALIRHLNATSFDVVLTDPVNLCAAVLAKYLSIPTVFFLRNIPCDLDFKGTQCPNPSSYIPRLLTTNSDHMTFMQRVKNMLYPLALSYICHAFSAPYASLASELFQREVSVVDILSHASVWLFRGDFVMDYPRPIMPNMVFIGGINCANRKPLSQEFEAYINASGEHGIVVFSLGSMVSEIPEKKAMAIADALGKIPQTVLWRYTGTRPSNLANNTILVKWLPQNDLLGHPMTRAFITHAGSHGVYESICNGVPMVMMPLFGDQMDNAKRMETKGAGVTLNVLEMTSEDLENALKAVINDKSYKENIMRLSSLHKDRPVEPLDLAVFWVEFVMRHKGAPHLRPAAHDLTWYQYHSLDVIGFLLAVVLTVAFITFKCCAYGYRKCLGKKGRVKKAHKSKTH

[3] = biological target: T3, UDP-glucuronosyltransferase 2B4 (Homo sapiens, UniProt P06133); assay: Drug metabolism assessed as recombinant human C-terminal His-tagged UGT2B4-mediated 16-epiestriol-16-glucuronide formation after 15 to 60 mins by Michaelis-Menten equation analysis in presence of UDPGA; settings: recombinant enzyme
T3 sequence (P06133 whole entry): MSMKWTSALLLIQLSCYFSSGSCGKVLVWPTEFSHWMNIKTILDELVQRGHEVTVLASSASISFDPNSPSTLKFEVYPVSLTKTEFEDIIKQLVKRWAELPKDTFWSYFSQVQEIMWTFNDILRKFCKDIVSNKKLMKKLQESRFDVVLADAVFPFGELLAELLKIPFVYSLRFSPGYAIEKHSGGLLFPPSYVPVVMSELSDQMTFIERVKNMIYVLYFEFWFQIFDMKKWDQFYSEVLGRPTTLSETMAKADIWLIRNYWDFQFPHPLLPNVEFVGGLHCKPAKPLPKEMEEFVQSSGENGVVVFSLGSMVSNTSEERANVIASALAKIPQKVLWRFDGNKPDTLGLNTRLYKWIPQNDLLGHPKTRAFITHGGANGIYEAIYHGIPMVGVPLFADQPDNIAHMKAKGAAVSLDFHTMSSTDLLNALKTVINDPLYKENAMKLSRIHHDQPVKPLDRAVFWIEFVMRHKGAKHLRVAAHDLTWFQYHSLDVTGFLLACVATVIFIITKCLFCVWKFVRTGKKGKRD

[4] = biological target: T4, UDP-glucuronosyltransferase 1A4 (Homo sapiens, UniProt P22310); assay: Drug metabolism assessed as recombinant human C-terminal His-tagged UGT1A4-mediated estradiol-17-glucuronide formation at 200 uM after 15 to 60 mins by HPLC analysis in presence of UDPGA; settings: recombinant enzyme; how it was run: as §1
T4 sequence (P22310 whole entry): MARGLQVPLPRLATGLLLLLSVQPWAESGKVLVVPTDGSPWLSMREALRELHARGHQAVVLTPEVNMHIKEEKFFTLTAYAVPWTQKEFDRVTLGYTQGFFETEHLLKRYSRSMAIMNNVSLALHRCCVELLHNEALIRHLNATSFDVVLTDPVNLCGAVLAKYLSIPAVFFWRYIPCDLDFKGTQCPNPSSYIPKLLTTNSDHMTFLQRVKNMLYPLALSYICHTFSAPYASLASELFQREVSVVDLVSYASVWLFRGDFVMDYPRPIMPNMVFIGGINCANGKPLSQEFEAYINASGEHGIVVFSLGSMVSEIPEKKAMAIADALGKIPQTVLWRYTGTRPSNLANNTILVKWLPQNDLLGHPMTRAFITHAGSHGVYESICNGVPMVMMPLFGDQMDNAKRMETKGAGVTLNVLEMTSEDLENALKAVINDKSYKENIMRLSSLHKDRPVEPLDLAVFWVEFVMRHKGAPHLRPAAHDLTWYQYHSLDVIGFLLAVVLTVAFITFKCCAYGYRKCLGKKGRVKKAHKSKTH

Drug metabolism [1]: metabolite_detected | Km (Liver microsome): 21 µM | Vmax (Liver microsome): 5425 pmol/min/mg
Compound: C[C@]12CC[C@@H]3c4ccc(O)cc4CC[C@H]3[C@@H]1C[C@@H](O)[C@H]2O

Drug metabolism [2]: 5 pmol/min/mg | Drug metabolism [3]: 5 pmol/min/mg
Compound: C[C@]12CC[C@@H]3c4ccc(O)cc4CC[C@H]3[C@@H]1C[C@H](O)[C@@H]2O [EPIESTRIOL]

Drug metabolism [4]: metabolite_detected
Compound: C[C@]12CC[C@@H]3c4ccc(O)cc4CC[C@H]3[C@@H]1CC[C@@H]2O [ESTRADIOL]
